Reference: ChEMBL document CHEMBL3259663, “3-Amido-3-aryl-piperidines: A Novel Class of Potent, Selective, and Orally Active GlyT1 Inhibitors” (ACS Med Chem Lett, 2014)

Experiments:
[1] = Intrinsic clearance in human liver microsomes; assay type: ADME; conditions: read-out: CLH
[2] = Ratio of drug level from brain to plasma in mouse at 7.7 mg/kg, po after 1.5 hrs; assay type: ADME, organism-based; design: dose 7.7 mg/kg, route oral; conditions: brain and plasma, read-out: BPR
Method in brief: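 Mouse PK after a 7.7 mg/kg oral dose. Brain/plasma ratio taken at 1.5 h. Values are the average of two independent experiments.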

[3] = system: Striatum; assay: Effect on plasma glycine level in rat striatum at 10 mg/kg, po; assay type: functional
Method in brief: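 Rat striatal microdialysis after a 10 mg/kg oral dose. Extracellular glycine measured as fold over basal levels, with sampling stopped at 3 h. Plasma and brain exposures determined at 3 h post-dose. n = 6.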

[4] = system: Mus musculus; assay: Inhibition of L687414-induced hyperlocomotion in po dosed mouse assessed horizontal activity; assay type: functional
Method in brief: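 Oral dosing in mice against L-687,414-induced hyperlocomotion. Horizontal activity counts recorded over 60 min, mean per group, n = 8 per group. ID₅₀ is the dose producing 50% inhibition of the hyperlocomotion.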

[5] = target: T1, Sodium- and chloride-dependent glycine transporter 1 (Mus musculus, UniProt P28571); assay: Inhibition of mouse GlyT1
T1 sequence (P28571 whole entry): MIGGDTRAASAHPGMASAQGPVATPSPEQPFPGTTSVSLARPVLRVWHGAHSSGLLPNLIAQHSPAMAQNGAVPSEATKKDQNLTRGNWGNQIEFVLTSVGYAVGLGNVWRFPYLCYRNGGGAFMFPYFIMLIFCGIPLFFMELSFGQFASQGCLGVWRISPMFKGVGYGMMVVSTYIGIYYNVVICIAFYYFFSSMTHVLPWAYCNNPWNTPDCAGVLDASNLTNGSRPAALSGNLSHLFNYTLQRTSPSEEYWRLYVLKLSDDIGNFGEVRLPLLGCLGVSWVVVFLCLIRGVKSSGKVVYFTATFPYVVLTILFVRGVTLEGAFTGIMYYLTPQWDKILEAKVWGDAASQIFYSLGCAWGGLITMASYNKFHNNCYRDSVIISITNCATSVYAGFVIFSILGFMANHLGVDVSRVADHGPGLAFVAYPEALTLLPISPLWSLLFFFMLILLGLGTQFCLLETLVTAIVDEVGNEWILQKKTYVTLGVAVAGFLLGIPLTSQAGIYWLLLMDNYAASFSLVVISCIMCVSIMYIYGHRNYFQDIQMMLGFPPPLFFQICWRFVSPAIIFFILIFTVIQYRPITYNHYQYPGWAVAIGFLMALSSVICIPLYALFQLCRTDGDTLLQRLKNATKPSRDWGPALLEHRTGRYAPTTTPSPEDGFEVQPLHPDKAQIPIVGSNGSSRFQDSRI

[6] = target: Cytochrome P450 2C19 (Homo sapiens, UniProt P33261); assay: Inhibition of CYP2C19 (unknown origin); assay type: ADME
[7] = system: Salmonella typhimurium; assay: Genotoxicity in Salmonella typhimurium by Ames test; assay type: toxicity, organism-based; conditions: salmonella enterica subsp. enterica serovar typhimurium

Chain of Cytochrome P450 2C19 (P33261 whole entry): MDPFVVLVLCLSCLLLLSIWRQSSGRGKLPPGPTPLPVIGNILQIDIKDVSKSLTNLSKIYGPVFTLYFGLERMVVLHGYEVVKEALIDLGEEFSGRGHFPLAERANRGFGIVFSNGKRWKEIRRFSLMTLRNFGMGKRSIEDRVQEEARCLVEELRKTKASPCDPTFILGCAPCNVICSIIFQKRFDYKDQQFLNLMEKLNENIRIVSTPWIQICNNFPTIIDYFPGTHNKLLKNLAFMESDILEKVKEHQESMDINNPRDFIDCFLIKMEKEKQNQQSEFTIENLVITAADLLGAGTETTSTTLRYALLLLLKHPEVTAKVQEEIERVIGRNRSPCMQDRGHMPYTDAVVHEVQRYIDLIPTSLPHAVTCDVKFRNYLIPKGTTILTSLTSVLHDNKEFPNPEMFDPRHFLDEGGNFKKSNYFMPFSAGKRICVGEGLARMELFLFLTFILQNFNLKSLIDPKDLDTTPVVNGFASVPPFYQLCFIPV

Compound `COc1cc(C(F)(F)F)cc(SC)c1C(=O)N[C@@]1(c2ccccc2)CCCN(C)C1` has a microsomal CLint [1] of 19 µL/min/mg, a Kp at 1.5 h [2] of 4.3 and an Activity [3] of 713 ng/mL. For the same compound, the inhibition [4] was “Dose-dependent effect”, the ED50 ([4]; read-out: ID50 (the source's name)) was 1.5 mg/kg and the EC50 [5] was 0.005 µM. For the same compound, the IC50 [6] was 46 µM and the Activity [7] was “Non-toxic”.
